Source: PubChem BioAssay
An excerpt weighted towards active compounds, which were near 3.5% of everything screened.
rRNA inh HTS: reduced GFP signal of wild-type E. coli, primary screen, bacterial rRNA inhibitor project, GFP/RFP fluorescence, OD600, single point; E. coli WT GFP vs humanized-ribosome RFP mutants, 24 h; stronger effect = lower value; DMSO median 0, no signal -100; GFP signal change (wild-type ribosome), % (no concentration beside the values); 350,000 tested, 1.6% active;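 active means significant combined selectivity score with lowered wild-type GFP, culture density cut under 30%, mutant RFP and density less affected; inactive means any of these conditions unmet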
ERAP1 HTS inh: human ERAP1 aminopeptidase inhibitors, primary screen, biochemical, single point, plate reader; 340,000 tested, 0.15% active; Endoplasmic reticulum aminopeptidase 1 (Homo sapiens), Q9NZ08; inhibition, % at 10.7 µM; recombinant ERAP1, Leu-AMC fluorescence, 60 min;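 active means mean replicate inhibition of at least 30%, or all replicates individually reaching that 30% level; inactive means mean below 30% and not every replicate reaching it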;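 further: 0% = neutral control wells and 100% = L-leucinethiol positive control wells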
FGF22 binding: binders of human FGF22 protein, primary screen, FGF22 synaptogenesis inhibitor project, biophysical, thermal shift, single point | Fibroblast growth factor 22 (Homo sapiens), Q9HCT0 | recombinant FGF22 thermal shift, SYPRO orange fluorescence; percent of sucrose octasulfate shift, DMSO zero | activity (Tm shift, normalised), % at 9.99 µM | 340,000 tested, 1.5% active | AID 651658, 2012;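 active means mean Tm shift, scaled 0 neutral to 100 positive control, at about 1.3% or above, every replicate too, limit read from the data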
Target sequence (Q9HCT0 whole entry, looked up): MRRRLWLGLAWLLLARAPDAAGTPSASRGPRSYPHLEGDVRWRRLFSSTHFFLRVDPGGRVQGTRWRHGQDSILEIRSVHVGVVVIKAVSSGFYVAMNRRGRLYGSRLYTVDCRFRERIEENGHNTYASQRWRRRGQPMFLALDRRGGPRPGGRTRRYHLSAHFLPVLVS
PGC1a acetyl inh: inhibitors of PGC1a acetylation signal, primary screen, cell-based, U2OS, AlphaScreen, inhibitor mode. inhibition, % at 15.6 µM. AlphaScreen anti-acetyl-lysine; with virally co-expressed GCN5 acetyltransferase. 350,000 tested, 0.17% active. AID 651687, 2012;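 active means every replicate shows inhibition of at least 40%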;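 further: 0% = neutral control wells and 100% = positive control wells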
Env fusion inh: inhibitors of HIV-1 Env-driven cell-cell fusion, primary screen, HeLa-JRFL effector, CEM21 target cells, luciferase; inhibition, % at 12.3 µM; 360,000 tested, 1.1% active;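 active means mean replicate inhibition score of at least 50 and every replicate individually at or above 50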;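 further: 0% = plate neutral controls and 100% = maraviroc near 300 nM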
Cneo AK release: Cryptococcus neoformans cell lysis inducers, primary screen, AK release luminescence, single concentration. AID 651654, 2012. 360,000 tested, 0.2% active. C. neoformans lysis, adenylate kinase release luminescence, 4 h; normalised: neutral wells 0, clomiphene wells 100. lysis activity, % at 15 µM;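 active means mean lysis activity across replicates of at least 80%, whatever share of replicates individually reach that level; inactive means mean lysis activity below 80%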
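Test system: log-phase Cryptococcus neoformans yeast cells. Input: 5 × 10^6 yeast cells/mL. Medium: fresh YPD growth medium. Doses: single dose. Incubation: static 4 h at 37 °C with compound, 1 h detection. Measured by: luminescent adenylate kinase detection reagent. Read-out: signal increase indicating cell lysis. Benchmarks: Clomiphene.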
Starred values were filed as active, the others as inactive; x = not tested or not shown; [ ] = dose if it differs, or a comment.

SMILES	rRNA inh HTS	ERAP1 HTS inh	FGF22 binding	PGC1a acetyl inh	Env fusion inh	Cneo AK release
Cc1cc(C)n(-c2ccc(C(=O)Nc3cccc(S(=O)(=O)N(C)C)c3)cc2)n1	-24	2	0	x	27	x
O=C(Nc1cccc(Cl)c1)OC1CCCCc2cccnc21 (stereo unspecified)	-24*	0	0	x	13	x
CCOC(=O)c1c(C)c(C(=O)NCCOC)c(C)n1CC	7	-1	0	6	x	0
COc1ccc(-c2nc(CN3CCCCC3c3nccn3C)c(C)o2)c(C)c1C (stereo unspecified)	-33*	0	1	19	24	0
C[C@H](CO)N1C[C@H](C)[C@H](CN(C)CC2CCCCC2)Oc2c(NC(=O)c3ccncc3)cccc2C1=O	2	0	0	x	12[16.7 µM]	-3
COc1ccc(NC(=O)Nc2ccc3c(c2)C(=O)N([C@H](C)CO)C[C@@H](C)[C@@H](CN(C)S(=O)(=O)c2ccc(Cl)cc2)OCCCC[C@H](C)O3)cc1	5	-1	0	2	-22[16.7 µM]	96*
CCOC(=O)Nc1ccc(C(=O)Oc2ccccc2)c(O)c1	-32*	1	0	10	x	0
Cc1ccc(NC(=O)C2CCN(C(=O)c3cccs3)CC2)c(C)c1	-3	34*	0	x	0	0
Cc1cc(C)c(S(=O)(=O)Nc2ccc(Cl)cn2)c(C)c1	-31*	-1	0	x	25	0
COc1ccc(C#Cc2ccc3c(c2)[C@]2(C(=O)N3)[C@H](c3ccc(O)cc3)N3[C@H](c4ccccc4)[C@H](c4ccccc4)OC(=O)[C@H]3[C@@H]2C(=O)O)cc1	x	4	x	-3	14[16.7 µM]	62
O=C(Nc1cccc2cccnc12)c1ccccc1Cl	-3	-2	0	7	-5	-1
CCCCC(=O)N1C/C=C\C(c2ccc(OC)cc2)N(Cc2ccc(F)cc2)C(=O)[C@H]1Cc1ccccc1 (stereo partly specified)	x	x	x	-7	x	3
CCOC(=O)N/N=C/c1c(F)c(F)c(F)c(F)c1F	-8	0	44*	x	-13	x
CC(=O)c1ccc(S(=O)(=O)N2CCN(C(=O)c3ccc(-n4cncn4)c([N+](=O)[O-])c3)CC2)cc1	4	1	0	0	-11	1
CC1=Nc2ccccc2/C1=C/c1c(N)n2c(S(=O)(=O)C(C)C)nsc2nc1=O	-35	7	x	-2	-28	4
CC(C)COc1ccc(CNC(=S)NCc2ccccc2)cc1	x	x	x	x	18	182*
O=C1NCCc2c1[nH]c1ccc([N+](=O)[O-])cc21	-2	-2	0	x	67*	x
O=C(Nc1ccc(OC(F)F)cc1)Nc1cccc(C(F)(F)F)c1	x	x	x	x	75*	-4
O=C(c1ccccc1)n1ccc2ccccc21	x	x	x	10	x	1
O=C(CSc1nnc(-c2cccnc2)s1)Nc1ccnc2ccccc12	x	x	x	x	55*	x
CCC(=O)NC[C@H]1N[C@H](CO)[C@@H]1c1ccc(C2=CCCC2)cc1	-2	x	x	-4	x	-1
COc1cccc(S(=O)(=O)N[C@@H]2CC[C@H](CCN)O[C@H]2CO)c1	1	2	0	-1	66*[16.7 µM]	-5
COc1ccccc1N1C(=O)c2ccccc2NC1c1ccc(O)cc1 (stereo unspecified)	3	2	0	x	9	1
O=C(NC1CC1)c1sc2ccccc2c1Cl	1	2	0	11	-11	-1
O=C(Nc1ccc2nc(-c3ccc4nc[nH]c4c3)[nH]c2c1)c1cccs1	x	x	x	-5	-27	4
SMILES	rRNA inh HTS	ERAP1 HTS inh	FGF22 binding	PGC1a acetyl inh	Env fusion inh	Cneo AK release
Cc1cccc(N2C(=O)c3cccc(Oc4ccc(Cl)cc4)c3C2=O)c1	-4	-1	0	9	14	x
Cc1ccc(-c2csc(N3CCC[C@@H]3C(=O)NCCn3c(C(F)(F)F)nc4ccccc43)n2)cc1	1	-3	0	-7	19	-1
Cc1ccc(NC(=S)/N=C(\N)Nc2nc(C)c3cc(C)ccc3n2)c(C)c1	14	-6	0	-8	10	1
C[C@@H]1CCCCO[C@@H](CN(C)C(=O)C2CCCCC2)[C@H](C)CN([C@H](C)CO)C(=O)c2cc(NS(=O)(=O)c3ccc(F)cc3)ccc2O1	-2	0	0	-9	-77[16.7 µM]	0
CCOC(=O)c1cnc2c(-c3ccc(Cl)cc3)cnn2c1C	5	1	0	x	-6	x
CC[C@@]12C(=O)N(c3cccc(Br)c3)C(=O)N1[C@H](c1ccc(Br)cc1)[C@@H]1C(=O)N(C(C)(C)C)C(=O)[C@@H]12	12	x	0	x	-11	0
C[C@@H]1CN([C@@H](C)CO)S(=O)(=O)c2ccc(-c3cncnc3)cc2O[C@H]1CN(C)C(=O)CN(C)C	8	0	0	-1	-15[16.7 µM]	0
c1ccc(N2CCN(c3ncnc4scc(-c5cccs5)c34)CC2)cc1	x	x	x	-7	82*	-3
Cc1ccccc1COC[C@H](CC(C)C)N1CCN(C(=O)c2cccc(C(F)(F)F)c2)CCC1=O	6	1	0	x	72*	15
CCOc1ccc(C(C)C)cc1S(=O)(=O)N1CCOCC1	x	-1	43*	x	-26	x
c1ccc(CSc2ccc(-c3ccccn3)nn2)cc1	-17	-2	0	7	-93	-7
O=c1cnnc(N/N=C/c2c[nH]c3ccccc23)[nH]1	7	-4	43*	1	-1	3
CCOC(=O)C(=Cc1ccc(-n2cncn2)cc1)C(=O)OCC	7	-1	0	-2	-33	-5
C[C@@H]1CCCCO[C@@H](CN(C)Cc2ccc(Cl)c(Cl)c2)[C@H](C)CN([C@H](C)CO)C(=O)c2cc(NC(=O)NC3CCCCC3)ccc2O1	1	-2	-1	x	72*[16.7 µM]	-2
O=C(NCCc1ccccc1)c1cc(-c2ccncc2)nc2ccc(S(=O)(=O)N3CCOCC3)cc12	13	0	0	-11	7	13
COc1ccc(-c2nc(CSCC(=O)NCc3ccco3)c(C)o2)cc1	x	x	x	-9	x	1
